Results taken from PMC5851871 (Bioorganic & medicinal chemistry letters, 2018).

What was measured:
[1] = system: recombinant thrombin mutants (exosite 2 Ala replacements); assay: Inhibition of recombinant exosite 2 alanine mutant versus wild-type thrombins; assay type: biochemical; settings: 11 single Ala mutants of exosite 2, Spectrozyme TH, pH 7.4, 25 °C
thrombin [2] = target: T1, thrombin (Homo sapiens, UniProt P00734); assay: Michaelis-Menten kinetics of Spectrozyme TH hydrolysis; assay type: biochemical; settings: Michaelis-Menten kinetic studies
How it was run: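 Thrombin hydrolysis of Spectrozyme TH, a chromogenic substrate, was read spectrophotometrically at pH 7.4 and 25 °C. The substrate was varied at several test compound levels up to 40 μM. VMAX and KM were taken from Michaelis-Menten analysis to assign the inhibition mechanism.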

[3] = target: thrombin cleavage of human fibrinogen (Homo sapiens, UniProt P00734); assay: PAGE densitometry of thrombin cleavage of fibrinogen; assay type: biochemical; settings: for Maximal inhibition of fibrinogen cleavage (ΔY against fibrinogen): saturating inhibitor, 4.7 μM fibrinogen, 6 nM thrombin, pH 7.4, 25 °C
How it was run: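 Thrombin (6 nM) cleaved human fibrinogen (4.7 μM) with test compound at 0 to 150 μM. Fibrinogen cleavage was monitored by polyacrylamide gel electrophoresis.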

thrombin [4] = target: T1, thrombin; assay: Thrombin inhibition, chromogenic substrate hydrolysis assay; assay type: biochemical; settings: 20 mM Tris-HCl pH 7.4, 25 mM CaCl2, 100 mM NaCl, 0.1% PEG 8000, 25 °C, ± 1 S.E.
thrombin [5] = target: T1, thrombin; settings: inhibition of human thrombin by peptides; cited from earlier work

| Mechanism of inhibition (thrombin [2]) | Maximal inhibition of fibrinogen cleavage (ΔY against fibrinogen) [3] | ΔY (efficacy of inhibition) (thrombin [4]) | Fibrinogen cleavage continuing at saturating inhibitor ([3]; saturating levels of inhibitor) | Compound | IC50 of mutant versus wild-type thrombin [1] | IC50 (thrombin [5]) |
| --- | --- | --- | --- | --- | --- | --- |
| mixed inhibition | greater than 90% | – | – | CCOC(=O)c1c(C)oc2cc(OCc3ccccc3)c(OCc3oc4cc(OCC5CCCCC5)c(OS(=O)(=O)[O-])cc4c3C(=O)OCC)cc12.[Na+] [2i] | potency changed significantly for several mutants including Arg165Ala, Lys169Ala, Arg175Ala, Arg233Ala and Lys236Ala | – |
| – | – | ~ 90% | – | CCOC(=O)c1c(C)oc2cc(OCC3CCCCC3)c(OCc3oc4cc(OCC5CCCCC5)c(OS(=O)(=O)[O-])cc4c3C(=O)OCC)cc12.[Na+] [2h] | – | – |
| – | – | – | – | Fibrinogen peptide (410 – 427): allosteric peptide inhibitor of thrombin, literature value from ref 18 | – | 130 µM |
| noncompetitive inhibitor | about 70±8% | – | approximately 30% | CCOC(=O)c1c(C)oc2cc(OCCc3ccccc3)c(OCc3oc4cc(OC)c(OS(=O)(=O)[O-])cc4c3C(=O)OCC)cc12.[Na+] [2c] | virtually no difference in IC50 between wild-type and mutant thrombin except for Arg233Ala and Lys235Ala proteins | – |
